Compound activity as filed in PubChem.
bIAP act = bovine intestinal alkaline phosphatase activators, primary screen, biochemical, bovine IAP, CDP-star luminescence; alkaline phosphatase, intestinal [Bos taurus]; purified bovine IAP, 30 min; stronger effect = higher value; fold of DMSO-control signal, blank-subtracted; activation factor at 20 µM; AID 1016, 2008; 200,000 tested, 0.17% active;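 active means activation factor of 2 or more at 20 µM, a signal rise over negative controls twice the positive control's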
mIAP block = inhibitors of mouse IAP, primary screen, biochemical, luminescence, uHTS | intestinal alkaline phosphatase [Mus musculus] | purified mouse IAP, CDP-Star luminescence, 30 min | inhibition, % at 10 µM | 330,000 tested, 0.2% active;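 active means inhibition of at least 40% at 10 µM in the primary screen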
bIAP inhibitor = bovine intestinal alkaline phosphatase inhibitors, primary screen, selectivity assay for TNAP inhibitor project, biochemical, bovine IAP, CDP-star luminescence | purified bovine IAP, 30 min | 190,000 tested, under 10 active | inhibition, % at 20 µM | alkaline phosphatase, intestinal [Bos taurus];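 active means over 50% inhibition of intestinal alkaline phosphatase at 20 µM in the single-dose screen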
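test system = bovine IAP enzyme | medium = DEA buffer 100 mM, pH 9.8, with MgCl2 1.0 mM, ZnCl2 0.02 mM | detection = luminescence | dosing = single compound dose of 20 µM, 2% DMSO final | incubation = 30 min reaction at room temperature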
mIAP activ = activators of mouse IAP, primary screen, biochemical, luminescence, uHTS; muIAP, CDP-Star luminescence, 30 min; stronger effect = higher value; 1 = vehicle-only enzyme signal, 0 = enzyme-free wells; 330,000 tested, 0.24% active; intestinal alkaline phosphatase [Mus musculus]; activation factor at 10 µM;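 active means activation factor of at least 2 at 20 µM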
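System: Mouse IAP enzyme | Also added: CDP-Star substrate | Dosing: Compounds dispensed in DMSO | Schedule: 30 min enzyme-substrate-compound incubation at room temperature | Technique: Chemiluminescence readout | Control set: DMSO-only wells and no-enzyme negative control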
hIAP activ = human IAP activators, primary screen, biochemical, luminescence, uHTS. Intestinal-type alkaline phosphatase (Homo sapiens), P09923. purified human IAP, CDP-Star luminescence, 30 min; stronger effect = higher value; 1 = vehicle-only enzyme, 0 = enzyme-free background. activation factor at 10 µM. 330,000 tested, 0.16% active. AID 2524, 2010;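 active means activation factor of the enzyme at least 2-fold when tested at 20 µM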
Target sequence (P09923 whole entry, looked up): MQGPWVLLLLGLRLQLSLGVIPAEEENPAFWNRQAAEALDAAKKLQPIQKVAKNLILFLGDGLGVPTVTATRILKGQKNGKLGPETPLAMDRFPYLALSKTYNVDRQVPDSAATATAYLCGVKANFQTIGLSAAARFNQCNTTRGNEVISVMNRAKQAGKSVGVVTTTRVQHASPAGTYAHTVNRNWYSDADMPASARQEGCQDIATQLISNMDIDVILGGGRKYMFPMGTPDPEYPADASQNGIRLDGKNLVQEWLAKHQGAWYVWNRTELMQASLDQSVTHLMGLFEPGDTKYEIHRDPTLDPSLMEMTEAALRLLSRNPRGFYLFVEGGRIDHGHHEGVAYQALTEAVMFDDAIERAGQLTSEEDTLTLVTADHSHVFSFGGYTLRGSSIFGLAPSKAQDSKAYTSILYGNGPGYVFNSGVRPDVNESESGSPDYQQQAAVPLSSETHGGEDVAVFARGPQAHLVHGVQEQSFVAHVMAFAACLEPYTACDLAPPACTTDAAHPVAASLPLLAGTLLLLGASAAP
hIAP block = human IAP inhibitors, primary screen, biochemical, luminescence, uHTS. Intestinal-type alkaline phosphatase (Homo sapiens), P09923. purified IAP, CDP-Star luminescence, 30 min. inhibition, % at 10 µM. AID 2544, 2010. 330,000 tested, 0.12% active;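 active means inhibition reaching a set limit with compound at 10 µM in the primary screen, cut at about 35% in these data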
mIAP inh conf = inhibitors of mouse IAP, confirmation, biochemical, luminescence, single concentration; 11,000 tested, 4.7% active; inhibition, % at 10 µM; purified mouse IAP, CDP-Star luminescence, 30 min; AID 434971, 2010; shares compounds with mIAP block;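 active means inhibition of at least 40% at 10 µM in either of the two replicates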
A number is an active result. In the library only some 0.77% were active in any assay of this set; here they are far more common.

Screening Nc1nc(-c2cccs2)cs1 returned bIAP act inactive, mIAP block 46.0, bIAP inhibitor inactive, mIAP activ inactive, hIAP activ inactive, hIAP block inactive and mIAP inh conf 52.3.
CCN1C(=O)/C(=C2\SC(=S)N(NC(=O)c3ccccc3O)C2=O)c2ccccc21 was read as mIAP block 51.1, mIAP activ inactive, hIAP activ inactive, hIAP block inactive and mIAP inh conf 47.3.
Screening Cc1ccc2cc(C(c3nnnn3Cc3ccccc3)N3CCc4ccccc43)c(=O)[nH]c2c1 (centres undefined) returned bIAP act inactive, mIAP block inactive, bIAP inhibitor inactive, mIAP activ inactive, hIAP activ inactive and hIAP block inactive.
Screening CC(NS(=O)(=O)c1ccc(F)cc1)C(=O)Nc1ccc2c(c1)OCCO2 (centres undefined) returned mIAP block inactive, mIAP activ inactive, hIAP activ inactive and hIAP block inactive.
`COc1cc(NC(=O)NCC2CCN(Cc3ccccc3F)CC2)cc(OC)c1` gave mIAP block inactive, mIAP activ 3.1, hIAP activ inactive, hIAP block inactive and mIAP inh conf inactive.
`COc1cc(NC(=O)c2n[nH]c(=O)c3ccccc23)cc(OC)c1` gave mIAP block inactive, mIAP activ inactive, hIAP activ inactive and hIAP block inactive.
Screening COc1ccc(/C=C/c2nc(-c3ccccc3O)n[nH]2)cc1OC returned bIAP act inactive, mIAP block inactive, bIAP inhibitor inactive, mIAP activ inactive, hIAP activ inactive and hIAP block inactive.
`Cc1nc(S/C(=C/c2ccc(-c3ccc(C(=O)O)cc3)o2)C(=O)O)n[nH]1` gave mIAP block 45, mIAP activ inactive, hIAP activ inactive, hIAP block inactive and mIAP inh conf 45.
For Cc1cc(C(=O)N/N=C/c2ccc([N+](=O)[O-])o2)c(C)o1 the results were mIAP block 47, mIAP activ inactive, hIAP activ inactive, hIAP block inactive and mIAP inh conf 68.
For CSc1ccc(Cl)c(C(=O)Nc2cc(S(=O)(=O)N3CCOCC3)ccc2N2CCOCC2)c1 the results were mIAP block inactive, mIAP activ inactive, hIAP activ inactive and hIAP block inactive.
Screening Cc1ccc(S(=O)(=O)Nc2ccc(O)c(Sc3ncn[nH]3)c2)cc1 returned bIAP act inactive, mIAP block 50, bIAP inhibitor inactive, mIAP activ inactive, hIAP activ inactive, hIAP block inactive and mIAP inh conf 65.
`Cn1c(N)c(C(=O)CNC2CCCCC2)c(=O)n(C)c1=O` gave mIAP block inactive, mIAP activ inactive, hIAP activ inactive and hIAP block inactive.
Screening CSc1nsc(SC)c1NC(=O)OCc1ccccc1 returned bIAP act inactive, mIAP block inactive, bIAP inhibitor inactive, mIAP activ inactive, hIAP activ inactive and hIAP block inactive.
Screening Cc1cccc(Cc2nnc(CCC(=O)N(C)C3CCOC3)o2)c1 (centres undefined) returned bIAP act inactive, mIAP block inactive, bIAP inhibitor inactive, mIAP activ inactive, hIAP activ inactive and hIAP block inactive.
For CC(CC(=O)Nc1ccc(S(=O)(=O)N2CCOCC2)cc1)c1ccccc1 (centres undefined) the results were mIAP block inactive, mIAP activ inactive, hIAP activ inactive and hIAP block inactive.
`COc1cc(C[C@@H](C)[C@@H](C)Cc2ccc(O)c(OC)c2)ccc1O` gave mIAP block inactive, mIAP activ inactive, hIAP activ inactive and hIAP block inactive.
`O=C(c1cccc(C(F)(F)F)c1)C1CCCN(C(=O)/C=C/c2cnc[nH]2)C1` (centres undefined) gave mIAP block inactive, mIAP activ inactive, hIAP activ inactive and hIAP block inactive.
Screening Cc1occc1C(=O)Nc1cnn(CCCC(=O)O)c1 returned mIAP block inactive, mIAP activ inactive, hIAP activ inactive and hIAP block inactive.
Screening O=C(CCCN1C(=O)/C(=C\c2ccco2)SC1=S)Nc1ccc(O)cc1C(=O)O returned mIAP block 68, mIAP activ inactive, hIAP activ inactive, hIAP block inactive and mIAP inh conf 75.
Cc1ccccc1NCC(=O)N/N=C/c1c(C)c(C(=O)c2ccc(Cl)cc2)n2ccccc12 was read as bIAP act inactive, mIAP block inactive, bIAP inhibitor inactive, mIAP activ inactive, hIAP activ inactive and hIAP block inactive.
Screening CC(=O)Oc1cc2cccc(OC(C)=O)c(=O)c2c(OC(C)=O)c1OC(C)=O returned bIAP act inactive, mIAP block 44.9, bIAP inhibitor inactive, mIAP activ inactive, hIAP activ inactive, hIAP block inactive and mIAP inh conf 49.2.
`CS(=O)(=O)c1ccc(C(=O)Nc2nc(-c3ccco3)c(-c3ccco3)s2)cc1` gave mIAP block 60, mIAP activ inactive, hIAP activ inactive, hIAP block inactive and mIAP inh conf 70.
For COCCN=c1scc(-c2ccco2)n1/N=C/c1ccc(O)c(O)c1O the results were bIAP act inactive, mIAP block 54.3, bIAP inhibitor inactive, mIAP activ inactive, hIAP activ inactive, hIAP block inactive and mIAP inh conf 52.9.
Screening Cc1cc(Oc2cc(N)cc([N+](=O)[O-])c2)ccc1Cl returned bIAP act inactive, mIAP block inactive, bIAP inhibitor inactive, mIAP activ inactive, hIAP activ inactive and hIAP block inactive.
For Cc1ccc(OCC(=O)NCCNC(=O)c2ccncc2)cc1C the results were mIAP block inactive, mIAP activ inactive, hIAP activ inactive and hIAP block inactive.
For Cc1cc(C)c2c(N)c(C(=O)N/N=C/c3ccccc3)sc2n1 the results were mIAP block inactive, mIAP activ inactive, hIAP activ inactive and hIAP block inactive.
`COc1ccc(S(=O)(=O)N2CCC3(CC2)CC(=O)c2ccccc2O3)cc1C` gave mIAP block inactive, mIAP activ inactive, hIAP activ inactive and hIAP block inactive.
`Cc1ccc2[nH]c(=O)c(C(c3nnnn3Cc3ccccc3)N3CCc4ccccc43)cc2c1` (centres undefined) gave bIAP act inactive, mIAP block 55.2, bIAP inhibitor inactive, mIAP activ inactive, hIAP activ inactive, hIAP block inactive and mIAP inh conf 64.3.
